An excerpt weighted towards active compounds, which were near 1.4% of everything screened.
KLK5 inh: kallikrein 5 (human) inhibition; recombinant hK5, fluorogenic AMC substrate cleavage; inhibition, % at 5 µM; 210,000 compounds, 0.59% hits; AID 873;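 active = inhibition of 40% or more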;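 note: 0% = enzyme controls without compound and 100% = no-enzyme blanks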
Furin inh: blocks human furin protease activity | inhibition, % at 20 µM or 30 µM | purified furin, fluorogenic substrate cleavage | 220,000 compounds, 0.061% hits | P09958; in the data active = inhibition above about 25%
FXIa inh: inhibitors of human coagulation factor XIa; AID 798; inhibition, % at 5 µM; purified FXIa, Boc-Glu-Ala-Arg-AMC fluorogenic substrate; 220,000 compounds, 0.14% hits;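 active = inhibition of at least 40%; inactive = inhibition below 40%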;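 note: fluorescence of freed AMC excited at 355 nm; 0% = enzyme without compound and 100% = no enzyme blank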
FXIIa inh 1536: inhibitors of human coagulation factor XIIa; P00748; purified FXIIa, Boc-QGR-AMC fluorogenic substrate, 2 h; inhibition, % at 5 µM; 220,000 compounds, 0.3% hits; in the data active = inhibition above about 40%;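 note: 0% = enzyme with no compound and 100% = blank without enzyme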
Target sequence (P00748 20-372 limits assumed): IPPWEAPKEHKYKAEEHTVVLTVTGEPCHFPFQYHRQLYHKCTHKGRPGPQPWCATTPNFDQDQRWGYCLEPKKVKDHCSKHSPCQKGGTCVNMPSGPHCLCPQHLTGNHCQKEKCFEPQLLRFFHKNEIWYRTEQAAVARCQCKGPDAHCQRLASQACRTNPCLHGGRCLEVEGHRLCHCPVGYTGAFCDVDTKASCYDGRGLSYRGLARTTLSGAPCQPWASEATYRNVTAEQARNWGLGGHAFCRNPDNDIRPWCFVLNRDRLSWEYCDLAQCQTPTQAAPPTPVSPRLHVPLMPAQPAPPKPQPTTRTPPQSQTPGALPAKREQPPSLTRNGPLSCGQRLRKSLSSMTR
Target sequence (P00748 373-615 limits assumed): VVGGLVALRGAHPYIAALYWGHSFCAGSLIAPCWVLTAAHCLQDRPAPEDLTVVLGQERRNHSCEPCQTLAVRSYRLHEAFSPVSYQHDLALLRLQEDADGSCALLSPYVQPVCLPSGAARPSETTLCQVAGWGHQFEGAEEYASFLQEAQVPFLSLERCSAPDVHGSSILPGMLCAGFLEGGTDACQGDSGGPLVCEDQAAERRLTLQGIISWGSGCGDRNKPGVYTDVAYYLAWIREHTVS
Calpain2 inh: calpain II (pig) inhibition; 220,000 compounds, 0.37% hits; inhibition, % at 16 µM; AID 1236; purified calpain II, fluorogenic peptide substrate, 30 min;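 active = inhibition above about 50%, limit read from the data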
thrombin 1536: thrombin (human) inhibition; 220,000 compounds, 0.26% hits; inhibition, % at 5 µM; AID 1046; alpha-thrombin, Boc-VPR-AMC fluorogenic substrate cleavage;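 active = inhibition at or above 40%; inactive = inhibition below 40%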;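 note: 0% = enzyme with no compound and 100% = wells without enzyme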
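Material: human alpha-thrombin protein; Also added: Boc-VPR-AMC substrate, 15 µM final; Timing: enzyme reaction carried out at room temperature; Signal: fluorescence, ex 355 nm, em 460 nm; Measure: % inhibition of thrombin; Controls: enzyme without compound as high, wells lacking enzyme as low.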
* marks the source's active call; other numbers are inactive results; i = inactive; · = no result given.

SMILES	KLK5 inh	Furin inh	FXIa inh	FXIIa inh 1536	Calpain2 inh	thrombin 1536
O=S(=O)(Nc1nc2ccccc2nc1Cl)c1ccc(Br)cc1	4	-32	-1	13	2	-5
COc1ccc(S(=O)(=O)N2CCCC2C(=O)Nn2cnnc2)cc1 (stereo not given)	-5	-21	22	43*	24	-4
CC(=O)Nc1nonc1NC(=O)CSc1ccccn1	4	-5	11	70*	-23	0
CCNc1nc(SC(C)C(=O)OC)nc(N2CCOCC2)n1 (stereo not given)	115*	-11	-5	-2	15	-1
O=[N+]([O-])c1cccc(-c2nc3ccccc3s/c2=N/O)c1	-1	0	-2	10	47	-5
O=C(N/N=C(\CC(=O)c1cccs1)C(F)(F)F)c1ccncc1	61*	-8	37	24	19	8
O=C(NCC(c1cccnc1)N1CCN(c2ccc(F)cc2)CC1)OCc1ccccc1 (stereo not given)	46*	-1	10	14	6	21
Cc1ccc(C2NC(=NCc3ccccc3)Nc3nc(C)cc(=O)n32)cc1 (stereo not given)	1	-7	3	9	0	-6
CCc1ccc(NC(=S)N(Cc2cccc(Br)c2)CC2CCC(C(=O)O)CC2)cc1 (stereo not given)	65*	-2	25	23	-27	9
Cc1ccc(C(=O)Cn2nnc(-c3cccs3)n2)cc1	0	-31	-1	4	-21	-2
O=C(c1cc2cc(Br)ccc2o1)N1CCCC1	18	-2	37	·	3	57*
NC(=O)c1ccc(-n2nnnc2Oc2ccccc2C(=O)N2CCOCC2)cc1	-16	14	-3	2	51*	-3
CC(C)Cn1c(N)c(C(=O)COC(=O)c2cnc(Cl)c(Cl)c2)c(=O)n(C)c1=O	-3	-17	-7	3	63*	0
CC1=C(C(=O)NCc2ccccc2)C(c2cccs2)NC(=S)N1 (stereo not given)	0	-31	-2	7	6	-7
CC12CS(=O)(=O)CC1SC(=S)N2Cc1ccccc1 (stereo not given)	-4	-19	-2	9	-18	3
Cc1scc(C(=O)N2CCN(c3ccc(Cl)cc3)CC2)c1C	-18	-23	-4	-3	-8	1
O=C(NCCc1ccc2c(c1)OCCO2)c1cc(F)cc(F)c1	-10	-24	0	10	-5	-12
COC(=O)c1ccc(Cl)c(NC(=O)CSc2ncn[nH]2)c1	-23	-23	-10	-6	-23	-10
COc1cccc(CN(C)C(=O)c2cccc(OC3CCN(C4CCCC4)CC3)c2)c1	·	-23	-3	7	-14	-9
Cc1ccc(NC(=O)C(C)N2CCOCC2)c(C(=O)c2ccccc2)c1 (stereo not given)	43*	-15	5	14	15	19
CN(c1ccccc1)S(=O)(=O)c1cccc(NC(=O)c2ccc3ncsc3c2)c1	0	-19	2	7	9	2
CCN(CC)S(=O)(=O)c1cccc(NC(=O)/C=C/c2ccc([N+](=O)[O-])cc2)c1	-8	-11	5	7	19	-3
CCOC(=O)c1cc(CC)sc1/N=C/C1=C(O)CCCC1=O	-9	37*	8	10	-15	-4
CCOc1ccc(-c2nc(C#N)c(NCC(C)C)o2)cc1	151*	-15	-9	-12	-141	-3
COc1ccccc1-n1c([S-])c(C(=O)Nc2ccccc2C(F)(F)F)[n+]2ccc(C(=O)NCCO)cc12	2	-13	7	10	69*	-2
SMILES	KLK5 inh	Furin inh	FXIa inh	FXIIa inh 1536	Calpain2 inh	thrombin 1536
COc1cccc(Cn2cc(C(=O)NCCN(C)C)nn2)c1	4	-21	-2	9	-7	-1
COc1cccc(Nc2ccc(Nc3cccc(OC)c3)nn2)c1	53*	-10	9	7	24	15
C=CCN(C(=O)CSC1=NC(=O)CN1C(C)=O)c1nc(C)c(-c2ccccc2)s1	4	-6	1	8	8	-4
COc1cccc(CNc2ccc(N3CCCCC3)cc2)c1OC	13	-16	16	11	16	-1
CN(NC1OC(=O)c2ccccc21)c1ncc(Cl)cc1C(F)(F)F (stereo not given)	35	11	16	107*	17	14
Cc1ccc(NCc2nnc(SCC(N)=O)o2)c(C)c1	-3	-30	-6	4	-29	17
CC1CN(C(=O)CSc2ncnc3sccc23)CC(C)O1 (stereo not given)	1	-7	-3	-6	0	-5
O=C(CCS(=O)(=O)c1cccc2nsnc12)NC1CCCCCC1	41*	-24	11	8	17	14
Cc1ccc(C(=O)NCC(=O)OC(C)C(=O)Nc2ccc(N(C)C)cc2)s1 (stereo not given)	-3	-29	-3	3	-9	9
Cc1cccc(NC(=S)NCc2ccco2)n1	1	-16	0	2	5	-15
CN(C)c1ccc(C(C#N)c2ccccc2)nn1 (stereo not given)	-4	-28	2	14	2	3
CCC(=O)N1CCN(CCN=CC2=C(O)CC(C)(C)CC2=O)CC1	40*	-15	10	-9	13	17
O=C(O)CCCCCCCCCCP(=O)(c1ccccc1)c1ccccc1	3	-13	3	10	-15	2
Cc1nc(SCc2c(F)cccc2Cl)n[nH]1	6	-14	6	3	5	-6
COC(=O)c1ccccc1NC(=O)N1CCN(c2ccc(F)cc2)CC1	-5	1	-5	3	51*	-6
CC1(C)CC(=O)C(C=Nc2cccnc2)=C(O)C1	1	41*	-4	1	30	1
CCC(C)NC(=S)N1CCN(C)CC1 (stereo not given)	-11	-12	5	14	-2	-12
CCCCCCNC(=O)N[C@H](C(=O)NCCC[C@H]1CN2C(=NC[C@H]2C)N1CCC(c1ccccc1)c1ccccc1)C(C)O (stereo not given in full)	1	-24	1	10	-15	1
COc1ccc(OCCNc2cc(N3CCOCC3)ccc2[N+](=O)[O-])cc1	-23	-8	-8	0	93*	0
COC(=O)c1sccc1NC(=O)c1ccc(Cl)s1	-11	-15	4	-10	-67	-10
CCCC(=O)Nc1ccc(Sc2ccc([N+](=O)[O-])cc2)cc1	-18	-21	12	14	58*	-6
COc1ccc(CN(C(=O)c2snc(C(N)=O)c2N)C(C(=O)NC(C)(C)C)c2ccco2)cc1 (stereo not given)	11	-25	-9	43*	-107	-3
CCCCC(=O)Nc1ccc(Br)cn1	5	-27	-4	5	0	0

Screening data (PubChem)
